One block for each compound: values may come before it.
How the values were obtained:
Bos taurus [1] = species on record: Bos taurus; test: Oxidation was assessed indirectly by measuring bovine serum albumin (BSA) thiol protection from the formation of thiobarbituric acid reactive substances (TBARs) by TBARs test at 10 uM; format: functional
Bos taurus [2] = species on record: Bos taurus; test: Oxidation was assessed indirectly by measuring bovine serum albumin(BSA) thiol protection from the formation of thiobarbituric acid reactive substances (TBARs) by TBARs test at 500 uM; format: functional
Bos taurus [3] = species on record: Bos taurus; test: Oxidation was assessed indirectly by measuring bovine serum albumin thiol protection by using Ellman''s test at 500 uM; format: functional
Summary of the method: (§1)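 Hydroxyl radicals from Fenton reaction (Fe2+/H2O2) oxidize BSA. Remaining thiols measured by Ellman's test. Compound present at the stated concentration. Reported as % protection relative to Trolox. Mean ± SEM of three experiments, ANOVA (p < 0.05).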

Bos taurus [4] = species on record: Bos taurus; test: Oxidation was assessed indirectly by measuring bovine serum albumin(BSA) thiol protection from the formation of thiobarbituric acid reactive substances (TBARs) by TBARs test at 100 uM; format: functional
Bos taurus [5] = species on record: Bos taurus; test: Oxidation was assessed indirectly by measuring bovine serum albumin thiol protection by using Ellman''s test at 1 mM; format: functional; summary of the method: as §1
COS-7 = test: CyclicAMP production in untransfected COS-7 cell control; format: functional
Summary of the method: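 Non-transfected COS-7 cells grown in DMEM/10% FBS at 37 °C, 5% CO2. Preincubated 30 min at 37 °C in serum-free DMEM/25 mM HEPES pH 7.5, then given 10 μM compound plus 0.24 mM IBMX and 0.1 μM propranolol for 20 min. cAMP in cold 5% TCA extract quantified by RIA, pmol/min/well.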

[6] = target: Beta-3 adrenergic receptor (Homo sapiens) (UniProt P13945); test: Beta adrenergic activity as cAMP production in human Beta3 adrenergic receptor expressing COS-7 cells with propranolol; format: functional, cell-based
Summary of the method: (§2)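 COS-7 cells in DMEM/10% FBS at 37 °C, 5% CO2, lipofected with human β3-receptor plasmid at 70-80% confluence, then grown 24 h. Cells preincubated 30 min at 37 °C in serum-free DMEM/25 mM HEPES pH 7.5, then exposed 20 min to 10 μM compound with 0.24 mM IBMX, with or without 0.1 μM propranolol. cAMP in TCA extract measured by RIA, expressed as pmol/min/well.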

Bos taurus [7] = species on record: Bos taurus; test: Oxidation was assessed indirectly by measuring bovine serum albumin (BSA) thiol protection from the formation of thiobarbituric acid reactive substances (TBARs) by TBARs test at 100 uM; format: functional
[8] = target: Beta-3 adrenergic receptor (Homo sapiens) (UniProt P13945); test: Beta adrenergic activity was determined by measuring cAMP production on human Beta3 adrenergic transfected COS-7 cells; format: functional, cell-based; summary of the method: as §2
Bos taurus [9] = species on record: Bos taurus; test: Oxidation was assessed indirectly by measuring bovine serum albumin (BSA) thiol protection from the formation of thiobarbituric acid reactive substances (TBARs) by TBARs test at 500 uM; format: functional
Summary of the method: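 Plasma lipid peroxidation induced by Fenton-generated hydroxyl radicals (Fe2+/H2O2), with compound at the stated concentration. Thiobarbituric acid reactive substances quantified. Expressed as % protection relative to Trolox. Mean ± SEM, three experiments, ANOVA (p < 0.05).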

Bos taurus [10] = species on record: Bos taurus; test: Oxidation was assessed indirectly by measuring bovine serum albumin (BSA) thiol protection by using Ellman''s test at 1 mM; format: functional; summary of the method: as §1
Bos taurus [11] = species on record: Bos taurus; test: Oxidation was assessed indirectly by measuring bovine serum albumin (BSA) thiol protection by using Ellman''s test at 500 uM; format: functional; summary of the method: as §1
Bos taurus [12] = species on record: Bos taurus; test: Oxidation was assessed indirectly by measuring bovine serum albumin(BSA) thiol protection from the formation of thiobarbituric acid reactive substances (TBARs) by TBARs test at 10 uM; format: functional

Beta-3 adrenergic receptor (Homo sapiens), sequence (P13945 whole entry, looked up): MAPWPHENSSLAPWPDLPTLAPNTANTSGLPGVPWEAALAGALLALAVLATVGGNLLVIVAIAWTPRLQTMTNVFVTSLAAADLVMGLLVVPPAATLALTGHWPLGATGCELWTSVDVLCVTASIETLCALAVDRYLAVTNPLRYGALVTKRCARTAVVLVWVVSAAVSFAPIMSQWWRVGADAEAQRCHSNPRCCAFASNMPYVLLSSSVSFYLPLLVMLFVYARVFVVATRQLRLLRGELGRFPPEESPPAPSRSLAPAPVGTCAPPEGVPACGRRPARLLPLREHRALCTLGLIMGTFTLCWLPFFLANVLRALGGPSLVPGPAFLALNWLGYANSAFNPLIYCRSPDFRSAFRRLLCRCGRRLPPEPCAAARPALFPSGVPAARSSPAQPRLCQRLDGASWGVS

cAMP production (pM min-1 well-1) [6]: 33.2
Compound: Cc1c(C)c2c(c(C)c1O)CCC(C)(COc1ccc(NCC(O)COc3ccc4ccncc4c3)cc1)O2 (stereo not given)
cAMP production (COS-7): 33 pmol/min/well

cAMP production (pM min-1 well-1) [6]: 76.3
cAMP production (pM min-1 well-1) [8]: 130
Compound: CC(C)(C)c1cc(CCCOc2ccc(NCC(O)COc3cccc4cnccc34)cc2)cc(C(C)(C)C)c1O (stereo not given)
Protection (Bos taurus [1]): 43.6%
Protection (Bos taurus [7]): 32.8%
cAMP production (COS-7): 24.9 pmol/min/well
Protection (Bos taurus [9]): 49.3%

cAMP production (pM min-1 well-1) [6]: 41.6
cAMP production (pM min-1 well-1) [8]: 142
Compound: Cc1c(C)c2c(c(C)c1O)CCC(C)(COc1ccc(NCC(O)COc3cccc4cnccc34)cc1)O2 (stereo not given)
Protection (Bos taurus [1]): 39.4%
Protection (Bos taurus [7]): 49.3%
cAMP production (COS-7): 28.7 pmol/min/well
Protection (Bos taurus [3]): 54.8%
Protection (Bos taurus [5]): 115.2%
Protection (Bos taurus [9]): 94.4%

cAMP production (pM min-1 well-1) [6]: 28.6
cAMP production (pM min-1 well-1) [8]: 103
Compound: Cc1c(C)c2c(c(C)c1O)CCC(C)(COc1ccc(NCC(O)COc3cccc4ncccc34)cc1)O2 (stereo not given)
Protection (Bos taurus [12]): 37.8%
Protection (Bos taurus [2]): 78.2%
cAMP production (COS-7): 26.8 pmol/min/well
Protection (Bos taurus [3]): 49.2%
Protection (Bos taurus [4]): 64.6%
Protection (Bos taurus [5]): 82.9%

cAMP production (pM min-1 well-1) [6]: 23.9
Compound: CC(C)(C)c1cc(CCCOc2ccc(NCC(O)COc3ccc4ccncc4c3)cc2)cc(C(C)(C)C)c1O (stereo not given)
cAMP production (COS-7): 26.9 pmol/min/well

cAMP production (pM min-1 well-1) [6]: 21.4
cAMP production (pM min-1 well-1) [8]: 97.4
Compound: CC(C)(C)c1cc(CCCOc2ccc(NCC(O)COc3ccc4cccnc4c3)cc2)cc(C(C)(C)C)c1O (stereo not given)
cAMP production (COS-7): 23.3 pmol/min/well

Continued, compound first:

Compound: Cc1c(C)c2c(c(C)c1O)CCC(C)(C(=O)O)O2 (stereo not given) [TROLOX]
Protection (Bos taurus [1]): -21.4%
Protection (Bos taurus [2]): 64.8%
Protection (Bos taurus [3]): 31.4%
Protection (Bos taurus [4]): 7.6%
Protection (Bos taurus [5]): 75.2%

Compound: Cc1c(C)c2c(c(C)c1O)CCC(C)(COc1ccc(NCC(O)COc3cccc4[nH]c5ccccc5c34)cc1)O2 (stereo not given)
cAMP production (COS-7): 31.5 pmol/min/well
cAMP production (pM min-1 well-1) [6]: 22.3

Compound: COc1ccccc1OCCNCC(O)COc1cccc2[nH]c3ccccc3c12 (stereo not given) [CARVEDILOL]
Protection (Bos taurus [1]): 1%
Protection (Bos taurus [2]): 6.2%
Protection (Bos taurus [3]): 20%
Protection (Bos taurus [4]): -0.6%
Protection (Bos taurus [5]): -88.6%

Compound: CC(C)(C)c1cc(CCCOc2ccc(NCC(O)COc3cccc4ncccc34)cc2)cc(C(C)(C)C)c1O (stereo not given)
Protection (Bos taurus [10]): 120.3%
Protection (Bos taurus [1]): 30.3%
Protection (Bos taurus [7]): 33.3%
Protection (Bos taurus [11]): 47.3%
cAMP production (COS-7): 21.6 pmol/min/well
Protection (Bos taurus [9]): 50.4%

Compound: Cc1c(C)c2c(c(C)c1O)CCC(C)(COc1ccc(NCC(O)COc3cccc4[nH]c5ncccc5c34)cc1)O2 (stereo not given)
Protection (Bos taurus [1]): 44.3%
Protection (Bos taurus [7]): 53.6%
Protection (Bos taurus [9]): 75.5%

Source: ChEMBL document CHEMBL1135374, “New series of aryloxypropanolamines with both human beta(3)-adrenoceptor agonistic activity and free radical scavenging properties” (2002)
